According to ChEMBL document CHEMBL2163291, “Synthesis of pyrazole peptidomimetics and their inhibition against A549 lung cancer cells” (Bioorg Med Chem Lett, 2012):
The source made the active and inactive calls. The calls are words filed in the database; no cut-off is given here.

Assays:
A549 [1] = experiment: Cytotoxicity against human A549 cells assessed cell viability after 48 hrs by SRB assay; assay type: functional, cell-based; details: for IC50: A549, 48 h
Outline: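 A549 cells were treated for 48 h and net growth was measured by sulforhodamine B colorimetric assay. IC50 is the concentration causing a 50% decrease in net cell growth. Test levels were 40, 60 and 80 µM.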

A549 [2] = experiment: Induction of necrosis in human A549 cells at 80 uM after 48 hrs by LDH release assay; assay type: functional, cell-based
Outline: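 A549 cells were treated at 80 µM, or with 0.1% DMSO or left untreated as control, for 48 h. LDH release into the cells' surroundings served as the necrosis read-out, n = 3, mean ± SE.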

A549 [3] = experiment: Cell cycle arrest in human A549 cells assessed as accumulation at S phase at 80 uM after 48 hrs by FACS flow cytometry (reference value: 34.67 %); assay type: functional
A549 [4] = experiment: Cell cycle arrest in human A549 cells assessed as accumulation at G2 phase at 80 uM after 48 hrs by FACS flow cytometry (reference value: 9.39 %); assay type: functional
A549 [5] = experiment: Induction of autophagy in human A549 cells assessed as increase in LC3-2 level at 80 uM after 48 hrs by Western blot analysis relative to beta-actin; assay type: functional, cell-based
Outline: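 A549 cells were treated at 80 µM for 48 h. LC3-II protein was detected by immunoblot and normalized to β-actin, expressed as percent of control, n = 3.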

A549 [6] = experiment: Induction of apoptosis in human A549 cells assessed as chromatin condensation at 80 uM after 48 hrs by Hoechst 33258 staining-based fluorescent microscopy; assay type: functional, cell-based
Outline: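 A549 cells were exposed to compound at 80 µM for 48 h, then stained with Hoechst 33258. Nuclei were examined by fluorescence microscopy for chromatin condensation and apoptotic bodies, against an untreated control group.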

A549 [7] = experiment: Cell cycle arrest in human A549 cells assessed as accumulation at G1 phase at 80 uM after 48 hrs by FACS flow cytometry (reference value: 55.94%); assay type: functional
A549 [8] = experiment: Cytotoxicity against human A549 cells assessed as cell viability at 40 uM after 48 hrs by SRB assay; assay type: functional, cell-based
Outline: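 A549 cells were treated at 40, 60 or 80 µM, or left untreated (control), for 48 h. Viability was read by sulforhodamine B colorimetric assay against untreated cells, n = 3, mean ± SE.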

SMILES	Activity (A549 [1])	IC50 (A549 [1])	Activity (A549 [2])	Activity (A549 [3])	Activity (A549 [4])	Activity (A549 [5])	Activity (A549 [6])	Activity (A549 [7])	Activity (A549 [8])
CCOC(=O)CNC(=O)c1cc(-c2ccc(Cl)cc2)nn1Cc1ccc(C(C)(C)C)cc1	Dose-dependent effect	63.4 µM	inactive	19.91%	4.04%	Active	Active	76.06%	
CCOC(=O)[C@@H](CO)NC(=O)c1cc(-c2ccc(Cl)cc2)nn1Cc1ccc(C(C)(C)C)cc1	Dose-dependent effect	38.8 µM	inactive	19.53%	0.92%	Active	Active	79.54%	Active
CCOC(=O)CNC(=O)c1cc(-c2ccc(Cl)cc2)nn1Cc1ccccc1			inactive	34.04%	8.57%	Active	Active	57.39%	
CCOC(=O)[C@@H](CO)NC(=O)c1cc(-c2ccc(Cl)cc2)nn1Cc1ccccc1	Dose-dependent effect	56.8 µM	inactive	40.08%	0.69%	Active	Active	59.23%	
CCOC(=O)[C@@H](CO)NC(=O)c1cc(-c2ccccc2)nn1Cc1ccc(C(C)(C)C)cc1	Dose-dependent effect	36.1 µM	inactive	21.63%	6.06%	Active	Active	72.31%	Active
CCOC(=O)[C@@H](CO)NC(=O)c1cc(-c2ccccc2)nn1Cc1ccccc1	Dose-dependent effect	56.1 µM	inactive	34.44%	8.08%	Active	Active	57.48%	
CCOC(=O)[C@@H](CS)NC(=O)c1cc(-c2ccc(Cl)cc2)nn1Cc1ccccc1			inactive	32.55%	7.25%	Active	Active	60.2%	
O=c1[nH]cc(F)c(=O)[nH]1 [FLUOROURACIL]		4.21 µM							
